Compound activity: PubChem, several laboratories
SIAE primary = inhibitors of human sialic acid acetylesterase SIAE; SIAE FP-Rh probe binding, fluorescence polarization; inhibition, % at 9.66 µM; Q9HAT2; AID 1053197; hit rate 0.69% among 370,000;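 active = inhibition above a cutoff: mean of compounds within the control limits plus 3 SD of those, cut at about 17% in these data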;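 note: 0% = plate median of compound wells and 100% = probe without SIAE protein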
Target sequence (Q9HAT2 whole entry, looked up): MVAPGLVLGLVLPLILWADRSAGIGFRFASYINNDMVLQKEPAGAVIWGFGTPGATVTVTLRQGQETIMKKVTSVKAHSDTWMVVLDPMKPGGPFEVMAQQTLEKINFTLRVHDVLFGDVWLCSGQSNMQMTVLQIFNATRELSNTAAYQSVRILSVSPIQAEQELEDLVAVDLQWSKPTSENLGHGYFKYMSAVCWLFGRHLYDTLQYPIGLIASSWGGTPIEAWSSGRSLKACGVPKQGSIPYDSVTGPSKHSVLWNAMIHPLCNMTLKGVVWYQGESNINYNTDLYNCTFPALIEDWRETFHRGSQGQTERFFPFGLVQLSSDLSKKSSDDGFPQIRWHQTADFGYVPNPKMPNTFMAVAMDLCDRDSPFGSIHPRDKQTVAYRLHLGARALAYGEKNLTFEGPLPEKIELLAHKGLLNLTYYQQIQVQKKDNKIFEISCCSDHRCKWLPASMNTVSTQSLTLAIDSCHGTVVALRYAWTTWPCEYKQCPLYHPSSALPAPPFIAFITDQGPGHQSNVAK
ABHD4 inh = ABHD4 (mouse) inhibition, primary FP screen; Q8VD66; hit rate 0.54% among 370,000; AID 720543; inhibition, % at 8.92 µM; purified mABHD4, FP-Rh probe fluorescence polarization;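 active = inhibition exceeding the mean over every tested compound plus 3 SD, cut at about 30% in these data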;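 note: 0% = plate median of compound wells and 100% = S159A mutant with DMSO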
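Doses – 8.92 µM, single dose · Material – wild-type mouse ABHD4 protein · Replication – single well per compound (singlicate) · Measure – percent inhibition of probe binding, normalized to plate controls · Schedule – 45 min compound pre-incubation plus 60 min probe step, 25 °C · Detection – fluorescence polarization with parallel and perpendicular emission, 525/598 nm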
HTRA1 inhibitor = HTRA1 (human) protease inhibition. hit rate 0.5% among 340,000. inhibition, % at 5.96 µM. recombinant HTRA1, FP-rhodamine activity-based probe, fluorescence polarization. Q92743. AID 504803; in the data active = inhibition above about 36%;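 note: 0% = enzyme with DMSO and 100% = wells lacking enzyme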
ATG4B inh = blocks human ATG4B protease cleavage of LC3 substrate; Q9Y4P1; ATG4B cleavage of LC3-PLA2, NBD-HPC fluorescence, 1 h; inhibition, % at 8.33 µM; hit rate 0.51% among 340,000; AID 504462; in the data active = inhibition above about 40%
PRMT1 FP inh = blocks human protein arginine methyltransferase 1; recombinant PRMT1, activity-based probe fluorescence polarization; Q99873; hit rate 1.3% among 370,000; AID 652257; inhibition, % at 2.79 µM;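 active = inhibition above about 21% made by adding two undisclosed values, limit read from the data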
TCR-CD3 inh = inhibitors of human TCR-CD3 interaction; TAMRA-labeled TCR probe fluorescence, biochemical; inhibition, % at 9.4 µM; hit rate 0.37% among 360,000;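 note: recombinant mutant TCR 2C K166C tagged with TAMRA read by polarization; 0% = receptor in buffer alone and 100% = receptor with positive control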
HTRA1 conf = confirmation of human HTRA1 inhibitors. shares compounds with HTRA1 inhibitor. recombinant HTRA1, FP-rhodamine activity-based probe, fluorescence polarization. inhibition, % at 5.96 µM. hit rate 66% among 1,600. AID 540248;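 active = mean inhibition over three repeats above a set limit taken from the earlier primary screen, cut at about 37% in these data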;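 note: 0% = HTRA1 with DMSO and 100% = wells lacking HTRA1; inhibitors block probe binding so polarization drops and inhibition rises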
BSA TAMRA ctr = counter-screen for TCR-CD3 interaction inhibitors: BSA probe; shares compounds with TCR-CD3 inh; TAMRA-labeled BSA probe fluorescence counterscreen; inhibition, % at 9.4 µM; hit rate 10% among 1,200; in the data active = inhibition above about 23%;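 note: 0% = buffer low control and 100% = reference high control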
TCR-CD3 conf = confirmation of human TCR-CD3 interaction inhibitors; inhibition, % at 9.4 µM; hit rate 48% among 1,200; shares compounds with TCR-CD3 inh; TAMRA-labeled TCR probe fluorescence binding assay
PRMT1 confirm = PRMT1 (human) inhibition, FP confirmation. shares compounds with PRMT1 FP inh. recombinant His-PRMT1, activity-based probe fluorescence polarization. inhibition, % at 2.79 µM. hit rate 42% among 3,300;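 active = mean inhibition across replicates above the hit cutoff derived for the earlier primary screen, cut at about 22% in these data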
mABHD4 conf = confirmation of mouse ABHD4 inhibitors | inhibition, % at 8.92 µM | purified mABHD4, FP-Rh probe fluorescence polarization | hit rate 55% among 1,800 | shares compounds with ABHD4 inh;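 active = mean inhibition across replicates above the hit cutoff set in the primary screen, cut at about 30% in these data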;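 note: 0% = wild-type ABHD4 with DMSO and 100% = catalytically dead S159A mutant with DMSO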
* marks the source's active call; other numbers are inactive results; nt = no result given. In the library only some 2.9% were active in any assay of this set; here they are far more common. Cut-off read from the data, not from the text of the source, unless noted: active = inhibition above about 19%; inactive = the rest.

SMILES	SIAE primary	ABHD4 inh	HTRA1 inhibitor	ATG4B inh	PRMT1 FP inh	TCR-CD3 inh	HTRA1 conf	mABHD4 conf	others
Oc1ccc(-c2csc(Nc3ccccn3)n2)cc1O	13	31*	64*	-13	6	15	80*	40*
COc1cccc(-c2csc(NC3OC(=O)c4c3ccc(OC)c4OC)n2)c1 (centres undefined)	0	-1	nt	5	3	-10	nt	nt
CC(=O)Nc1ccc2nc(-c3ccccn3)[nH]c2c1	-4	4	1	-8	0	-4	nt	nt
O=S(=O)(Nc1nc2ccccc2s1)c1cc(F)ccc1F	-5	-39	-3	2	-2	-4	nt	nt
CCC[C@H]1[C@@H](NC(=O)c2cccc(C(F)(F)F)c2)CC[C@@]23CCCN2C(=O)CCC[C@@H]13	-4	2	nt	nt	1	nt	nt	nt
C=CCNC(=O)CN(C(=O)c1csc2ccc(Cl)cc12)c1cccc(Br)c1	0	3	nt	nt	-4	nt	nt	nt
CN(C)c1ccc(C=c2c3cc([N+](=O)[O-])ccc3n3c2cc(-c2ccccc2)[n+]3C)cc1	15	78*	92*	27	12	57*	41*	28
Cc1oc2c(O)c(O)ccc2c(=O)c1-c1ccccc1	7	41*	52*	-1	19	8	41*	16
CNc1ccc(Br)cc(C(=O)/C=C/c2ccc3c(c2)OCO3)c1=O	11	40*	44*	6	25*	18	13	44*
Oc1ccccc1N=Cc1c(O)ccc2ccccc12	11	45*	63*	-7	13	29*	78*	45*	BSA TAMRA ctr=-9;TCR-CD3 conf=37*
Cc1[nH]n(-c2cccc3ccccc23)c(=O)c1/C=N/NC(=O)c1cccc([N+](=O)[O-])c1	3	20	3	11	-1	9	nt	nt
CCN(C(=O)C1CCCN(c2nnc(-n3cccc3)s2)C1)c1ccccc1C (centres undefined)	4	-5	nt	nt	-5	nt	nt	nt
CCN(CC)c1ccc(N=C2C(=O)Nc3ccccc32)cc1	15	46*	63*	-2	30*	-5	44*	51*
CSCCCNC(=O)C1CCN(S(=O)(=O)c2ccc3[nH]c(=O)oc3c2)CC1	8	4	nt	nt	7	nt	nt	nt
CC(C)CNC(=O)OCc1cn(Cc2ccc(F)c(F)c2)nn1	-5	-3	nt	nt	-3	nt	nt	nt
C=C1c2cccc(O)c2C(O)=C2C(=O)[C@]3(O)C(O)=C(C(N)=O)C(=O)[C@@H](N(C)C)[C@@H]3[C@@H](O)[C@H]12	69*	79*	53*	-23	52*	52*	30	26	BSA TAMRA ctr=-8;TCR-CD3 conf=4;PRMT1 confirm=26*
c1ccc(CN2CCN(c3ncnc4sccc34)CC2)cc1	1	4	nt	nt	-1	nt	nt	nt
Cc1cccc(NC(=O)NCc2ccc3c(c2)cc(C)n3C)c1	7	42*	40*	7	9	34*	-7	-3	BSA TAMRA ctr=1;TCR-CD3 conf=8
Nc1nc(-c2ccccc2)c(N=Nc2cccc3ccccc23)s1	13	49*	76*	12	-4	4	80*	58*
CC1=C(O)C(=O)C(c2c(C)cc(C)c(Br)c2C)=C(O)C1=O	16	79*	84*	nt	25*	23*	74*	74*	BSA TAMRA ctr=0;TCR-CD3 conf=15;PRMT1 confirm=23*
NC(=O)C1CCN(c2nc(-c3ccc4c(c3)CCO4)cs2)CC1	-15	-3	nt	nt	-3	nt	nt	nt
Cc1cccnc1Nc1nc(-c2ccc(O)c(O)c2)cs1	-6	35*	81*	1	10	17	70*	43*
O=C(/C=C/c1ccc(O)c(O)c1)c1ccccc1O	-10	36*	60*	-12	6	7	68*	27
COc1ccc(/C(C)=N/NC(=O)c2nnn(-c3nonc3N)c2CN(C)c2ccccc2)cc1	-3	-6	-12	1	-4	5	nt	nt
CC(=O)Nc1sc2c(c1-c1nc3ccccc3s1)CCCN(C(C)C)C2	-6	-14	nt	nt	0	nt	nt	nt
SMILES	SIAE primary	ABHD4 inh	HTRA1 inhibitor	ATG4B inh	PRMT1 FP inh	TCR-CD3 inh	HTRA1 conf	mABHD4 conf	others
Cc1ccccc1C(=O)N[C@H](C(=O)N1CCC[C@H]1C(=O)NCCc1ccccc1Cl)c1ccccc1	2	4	nt	nt	1	-8	nt	nt
O=c1[nH]c2cc3c(cc2cc1CN(Cc1nnnn1CC1CCCO1)C1CCCC1)OCO3 (centres undefined)	-3	3	-7	2	1	-6	nt	nt
CC(C)CCNC(=O)C1COC(O)(C(Cc2ccccc2)NC(=O)[C@@H](NC(=O)OCc2ccccc2)C(C)C)CN1 (some centres undefined)	-2	0	nt	nt	-4	nt	nt	nt
N#C/C(=C\c1ccc(O)c(O)c1)C(=O)NCCCc1ccccc1	14	34*	66*	1	1	2	77*	52*
O=C(N/N=C/c1cc(Br)c(O)c(Br)c1O)c1ccc2c(c1)OCCO2	14	49*	44*	2	2	25*	41*	58*	BSA TAMRA ctr=-33;TCR-CD3 conf=20*
NC1=NS(=O)(=O)Nc2ccccc21	-1	-2	nt	nt	-3	nt	nt	nt
C=CCN1C(=O)[C@@H](CC(=O)NCc2cccc(C(F)(F)F)c2)[C@]2(C(=O)OCC)CCCCC/C=C/12	-2	-3	nt	nt	3	nt	nt	nt
CCCCCCCCCCCCCCCC[N+](C)(C)CC	0	47*	61*	18	-4	4	167*	60*
Cc1ccc(S(=O)(=O)/N=C2\C=C(Nc3cccc(C(=O)O)c3)C(=O)c3ccccc32)c(C)c1	16	47*	58*	35	1	0	63*	101*
Oc1ccc(/C=N/Nc2ccnc3cc(Cl)ccc23)cc1O	14	35*	42*	22	-5	10	72*	63*
O=c1[nH]nc(CNc2ccc(O)cc2)c2ccccc12	79*	82*	85*	-5	25*	89*	9	37*	BSA TAMRA ctr=12;TCR-CD3 conf=12
COc1ccc(C2C(C(=O)Nc3ccc(Cl)cc3)CCC(=O)N2c2ccc(OC)cc2)cc1 (centres undefined)	-2	-3	nt	nt	-5	nt	nt	nt
Cn1c(SCC(=O)Nc2ccc(C(=O)O)cc2)nnc1-c1ccccn1	-3	-1	nt	nt	2	nt	nt	nt
